Laboratory results: ChEMBL document CHEMBL1156088, “Synthesis and biological activity of novel oxazolidinones” (2009)
In brackets after ≈: the same amount, converted by molar mass.

Assays:
Type in all cases: functional
Staphylococcus aureus [1] = experiment: Antibacterial activity against Staphylococcus aureus 15187 by NCCLS method
Method in brief: (§1)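 In vitro MIC determination by the NCCLS method against a panel of gram-positive bacteria. Two oxazolidinone reference standards were tested alongside.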

Staphylococcus aureus [2] = experiment: Antibacterial activity against Staphylococcus aureus ATCC 25923 by NCCLS method; method in brief: as §1
Staphylococcus aureus [3] = experiment: Antibacterial activity against methicillin-resistant Staphylococcus aureus 562 by NCCLS method
Method in brief: (§2)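 In vitro MIC determined by the NCCLS method against a panel of gram-positive bacteria. Ranbezolid and linezolid were run alongside as reference standards.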

Staphylococcus aureus [4] = experiment: Antibacterial activity against methicillin-resistant Staphylococcus aureus 33 by NCCLS method; method in brief: as §2
Enterococcus faecalis = experiment: Antibacterial activity against Enterococcus faecalis ATCC 29212 by NCCLS method; method in brief: as §1
Enterococcus faecium = experiment: Antibacterial activity against vancomycin-resistant Enterococcus faecium 6A by NCCLS method; method in brief: as §2
Streptococcus pyogenes = experiment: Antibacterial activity against Streptococcus pyogenes ATCC 19615 by NCCLS method; method in brief: as §1
Streptococcus pneumoniae = experiment: Antibacterial activity against Streptococcus pneumoniae ATCC 6303 by NCCLS method; method in brief: as §1

Row | Compound | MIC (Staphylococcus aureus [1]) | MIC (Staphylococcus aureus [2]) | MIC (Staphylococcus aureus [3]) | MIC (Staphylococcus aureus [4]) | MIC (Enterococcus faecalis) | MIC (Enterococcus faecium) | MIC (Streptococcus pyogenes) | MIC (Streptococcus pneumoniae)
1 | COC(=S)NC[C@H]1CN(c2ccc(N3CCN(Cc4ccc([N+](=O)[O-])o4)CC3)c(F)c2)C(=O)O1 | 2 µg/mL (≈ 4.05 µM) | 2 µg/mL (≈ 4.05 µM) | 2 µg/mL (≈ 4.05 µM) | 2 µg/mL (≈ 4.05 µM) | 1 µg/mL (≈ 2.03 µM) | 1 µg/mL (≈ 2.03 µM) | 1 µg/mL (≈ 2.03 µM) | 0.5 µg/mL (≈ 1.01 µM)
2 | O=C(NC[C@H]1CN(c2ccc(N3CCN(Cc4ccc([N+](=O)[O-])o4)CC3)c(F)c2)C(=O)O1)c1ccc(Br)o1 | > 16 µg/mL | > 16 µg/mL | > 16 µg/mL | > 16 µg/mL | > 16 µg/mL | > 16 µg/mL | > 16 µg/mL | > 16 µg/mL
3 | O=C1O[C@@H](CNc2ccon2)CN1c1ccc(N2CCN(Cc3ccc([N+](=O)[O-])o3)CC2)c(F)c1 | 2 µg/mL (≈ 4.11 µM) | 2 µg/mL (≈ 4.11 µM) | 2 µg/mL (≈ 4.11 µM) | 2 µg/mL (≈ 4.11 µM) | 2 µg/mL (≈ 4.11 µM) | 2 µg/mL (≈ 4.11 µM) | 1 µg/mL (≈ 2.06 µM) | 1 µg/mL (≈ 2.06 µM)
4 | O=C1O[C@@H](CO)CN1c1ccc(N2CCN(Cc3ccc([N+](=O)[O-])o3)CC2)c(F)c1 | > 16 µg/mL | > 16 µg/mL | > 16 µg/mL | > 16 µg/mL | > 16 µg/mL | > 16 µg/mL | > 16 µg/mL | > 16 µg/mL
5 | CCOC(=O)NC[C@H]1CN(c2ccc(N3CCN(Cc4ccc([N+](=O)[O-])o4)CC3)c(F)c2)C(=O)O1 | > 16 µg/mL | > 16 µg/mL | > 16 µg/mL | > 16 µg/mL | > 16 µg/mL | > 16 µg/mL | > 16 µg/mL | > 16 µg/mL
6 | CC(Cl)C(=O)NC[C@H]1CN(c2ccc(N3CCN(Cc4ccc([N+](=O)[O-])o4)CC3)c(F)c2)C(=O)O1 (some centres not stated) | > 16 µg/mL | > 16 µg/mL | > 16 µg/mL | > 16 µg/mL | > 16 µg/mL | > 16 µg/mL | > 16 µg/mL | > 16 µg/mL
7 | O=C1O[C@@H](CN=C=S)CN1c1ccc(N2CCN(Cc3ccc([N+](=O)[O-])o3)CC2)c(F)c1 | > 16 µg/mL | > 16 µg/mL | > 16 µg/mL | > 16 µg/mL | > 16 µg/mL | > 16 µg/mL | > 16 µg/mL | > 16 µg/mL
8 | O=C(/C=C/c1ccc2c(c1)OCO2)NC[C@H]1CN(c2ccc(N3CCN(Cc4ccc([N+](=O)[O-])o4)CC3)c(F)c2)C(=O)O1 | > 16 µg/mL | > 16 µg/mL | > 16 µg/mL | > 16 µg/mL | > 16 µg/mL | > 16 µg/mL | > 16 µg/mL | > 16 µg/mL
9 | O=C(NC[C@H]1CN(c2ccc(N3CCN(Cc4ccc([N+](=O)[O-])o4)CC3)c(F)c2)C(=O)O1)c1cc2ccccc2o1 | > 16 µg/mL | > 16 µg/mL | > 16 µg/mL | > 16 µg/mL | > 16 µg/mL | > 16 µg/mL | > 16 µg/mL | > 16 µg/mL
10 | CC(=O)NC[C@H]1CN(c2ccc(N3CCOCC3)c(F)c2)C(=O)O1 [LINEZOLID] | – | – | – | – | – | 2 µg/mL (≈ 5.93 µM) | 2 µg/mL (≈ 5.93 µM) | –
11 | O=C(CF)NC[C@H]1CN(c2ccc(N3CCN(Cc4ccc([N+](=O)[O-])o4)CC3)c(F)c2)C(=O)O1 | 2 µg/mL (≈ 4.17 µM) | 4 µg/mL (≈ 8.34 µM) | 2 µg/mL (≈ 4.17 µM) | 4 µg/mL (≈ 8.34 µM) | 4 µg/mL (≈ 8.34 µM) | 4 µg/mL (≈ 8.34 µM) | 0.5 µg/mL (≈ 1.04 µM) | 1 µg/mL (≈ 2.09 µM)
12 | O=C(/C=C/c1ccc(F)cc1)NC[C@H]1CN(c2ccc(N3CCN(Cc4ccc([N+](=O)[O-])o4)CC3)c(F)c2)C(=O)O1 | > 16 µg/mL | > 16 µg/mL | > 16 µg/mL | > 16 µg/mL | > 16 µg/mL | > 16 µg/mL | > 16 µg/mL | > 16 µg/mL
13 | O=C(/C=C/c1ccccc1)NC[C@H]1CN(c2ccc(N3CCN(Cc4ccc([N+](=O)[O-])o4)CC3)c(F)c2)C(=O)O1 | > 16 µg/mL | > 16 µg/mL | > 16 µg/mL | > 16 µg/mL | > 16 µg/mL | > 16 µg/mL | > 16 µg/mL | > 16 µg/mL
14 | NC(=S)NC[C@H]1CN(c2ccc(N3CCN(Cc4ccc([N+](=O)[O-])o4)CC3)c(F)c2)C(=O)O1 | 1 µg/mL (≈ 2.09 µM) | 1 µg/mL (≈ 2.09 µM) | 1 µg/mL (≈ 2.09 µM) | 1 µg/mL (≈ 2.09 µM) | 0.5 µg/mL (≈ 1.04 µM) | 1 µg/mL (≈ 2.09 µM) | 0.25 µg/mL (≈ 0.522 µM) | < 0.06 µg/mL
15 | CC(=O)NC[C@H]1CN(c2ccc(N3CCN(Cc4ccc([N+](=O)[O-])o4)CC3)c(F)c2)C(=O)O1 [RANBEZOLID] | – | 1 µg/mL (≈ 2.17 µM) | 2 µg/mL (≈ 4.33 µM) | 2 µg/mL (≈ 4.33 µM) | 2 µg/mL (≈ 4.33 µM) | 2 µg/mL (≈ 4.33 µM) | 0.125 µg/mL (≈ 0.271 µM) | 0.125 µg/mL (≈ 0.271 µM)
16 | O=C(NC[C@H]1CN(c2ccc(N3CCN(Cc4ccc([N+](=O)[O-])o4)CC3)c(F)c2)C(=O)O1)C(Cl)Cl | > 16 µg/mL | > 16 µg/mL | > 16 µg/mL | > 16 µg/mL | > 16 µg/mL | > 16 µg/mL | > 16 µg/mL | > 16 µg/mL
17 | NC[C@H]1CN(c2ccc(N3CCN(Cc4ccc([N+](=O)[O-])o4)CC3)c(F)c2)C(=O)O1 | > 16 µg/mL | > 16 µg/mL | > 16 µg/mL | > 16 µg/mL | > 16 µg/mL | > 16 µg/mL | > 16 µg/mL | > 16 µg/mL
18 | CC(=S)NC[C@H]1CN(c2ccc(N3CCN(Cc4ccc([N+](=O)[O-])o4)CC3)c(F)c2)C(=O)O1 | 1 µg/mL (≈ 2.09 µM) | 1 µg/mL (≈ 2.09 µM) | 1 µg/mL (≈ 2.09 µM) | 1 µg/mL (≈ 2.09 µM) | 1 µg/mL (≈ 2.09 µM) | 1 µg/mL (≈ 2.09 µM) | 0.5 µg/mL (≈ 1.05 µM) | 0.25 µg/mL (≈ 0.524 µM)
19 | O=C(NC[C@H]1CN(c2ccc(N3CCN(Cc4ccc([N+](=O)[O-])o4)CC3)c(F)c2)C(=O)O1)c1ccc([N+](=O)[O-])s1 | > 16 µg/mL | > 16 µg/mL | > 16 µg/mL | > 16 µg/mL | > 16 µg/mL | > 16 µg/mL | > 16 µg/mL | > 16 µg/mL
20 | O=C1O[C@@H](COc2ccon2)CN1c1ccc(N2CCN(Cc3ccc([N+](=O)[O-])o3)CC2)c(F)c1 | > 16 µg/mL | > 16 µg/mL | > 16 µg/mL | > 16 µg/mL | > 16 µg/mL | > 16 µg/mL | > 16 µg/mL | > 16 µg/mL
21 | CN(C)C(=S)NC[C@H]1CN(c2ccc(N3CCN(Cc4ccc([N+](=O)[O-])o4)CC3)c(F)c2)C(=O)O1 | > 16 µg/mL | > 16 µg/mL | > 16 µg/mL | > 16 µg/mL | > 16 µg/mL | > 16 µg/mL | > 16 µg/mL | > 16 µg/mL
22 | O=C(CCl)NC[C@H]1CN(c2ccc(N3CCN(Cc4ccc([N+](=O)[O-])o4)CC3)c(F)c2)C(=O)O1 | 2 µg/mL (≈ 4.03 µM) | 2 µg/mL (≈ 4.03 µM) | 2 µg/mL (≈ 4.03 µM) | 2 µg/mL (≈ 4.03 µM) | 2 µg/mL (≈ 4.03 µM) | 2 µg/mL (≈ 4.03 µM) | 0.5 µg/mL (≈ 1.01 µM) | 0.5 µg/mL (≈ 1.01 µM)
23 | O=C(NC[C@H]1CN(c2ccc(N3CCN(Cc4ccc([N+](=O)[O-])o4)CC3)c(F)c2)C(=O)O1)c1ccc([N+](=O)[O-])o1 | 2 µg/mL (≈ 3.58 µM) | 8 µg/mL (≈ 14.3 µM) | 1 µg/mL (≈ 1.79 µM) | 2 µg/mL (≈ 3.58 µM) | 4 µg/mL (≈ 7.16 µM) | > 8 µg/mL | > 8 µg/mL | 8 µg/mL (≈ 14.3 µM)
24 | CSC(=S)NC[C@H]1CN(c2ccc(N3CCN(Cc4ccc([N+](=O)[O-])o4)CC3)c(F)c2)C(=O)O1 | > 16 µg/mL | > 16 µg/mL | > 16 µg/mL | > 16 µg/mL | > 16 µg/mL | > 16 µg/mL | > 16 µg/mL | > 16 µg/mL
25 | O=C(NC[C@H]1CN(c2ccc(N3CCN(Cc4ccc([N+](=O)[O-])o4)CC3)c(F)c2)C(=O)O1)C(F)F | 1 µg/mL (≈ 2.01 µM) | 2 µg/mL (≈ 4.02 µM) | 2 µg/mL (≈ 4.02 µM) | 2 µg/mL (≈ 4.02 µM) | 2 µg/mL (≈ 4.02 µM) | 2 µg/mL (≈ 4.02 µM) | 0.5 µg/mL (≈ 1.01 µM) | 0.5 µg/mL (≈ 1.01 µM)
26 | COCC(=O)NC[C@H]1CN(c2ccc(N3CCN(Cc4ccc([N+](=O)[O-])o4)CC3)c(F)c2)C(=O)O1 | > 16 µg/mL | > 16 µg/mL | > 16 µg/mL | > 16 µg/mL | > 16 µg/mL | > 16 µg/mL | > 16 µg/mL | > 16 µg/mL
27 | COC(=O)NC[C@H]1CN(c2ccc(N3CCN(Cc4ccc([N+](=O)[O-])o4)CC3)c(F)c2)C(=O)O1 | 8 µg/mL (≈ 16.8 µM) | 8 µg/mL (≈ 16.8 µM) | 2 µg/mL (≈ 4.19 µM) | 8 µg/mL (≈ 16.8 µM) | 8 µg/mL (≈ 16.8 µM) | 8 µg/mL (≈ 16.8 µM) | 1 µg/mL (≈ 2.09 µM) | 1 µg/mL (≈ 2.09 µM)
28 | O=CNC[C@H]1CN(c2ccc(N3CCN(Cc4ccc([N+](=O)[O-])o4)CC3)c(F)c2)C(=O)O1 | 2 µg/mL (≈ 4.47 µM) | 4 µg/mL (≈ 8.94 µM) | 2 µg/mL (≈ 4.47 µM) | 2 µg/mL (≈ 4.47 µM) | 2 µg/mL (≈ 4.47 µM) | 4 µg/mL (≈ 8.94 µM) | 0.5 µg/mL (≈ 1.12 µM) | 1 µg/mL (≈ 2.24 µM)
